# Compounds with a hit are over-represented: about 4.7% of the library has one in this group of screens.
# MC4R antag cAMP: MC4R antagonists of cAMP signaling, primary screen, cell-based, TR-FRET, antagonist arm of biased-ligand search | Melanocortin receptor 4 (Homo sapiens), P32245 | MC4R-expressing cells, MTII-stimulated cAMP, LANCE TR-FRET | inhibition, % at 6.5 µM | 360,000 compounds, 0.48% hits;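 active means inhibition above its plate's cutoff, the mean of tested wells on that plate plus 3 SD, cut at about 29% in these data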;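 further: 0% = Melanotan II alone and 100% = Melanotan II plus saturating MCL0020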
#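 system = U2OS cells with stable human MC4R expression | also added = Melanotan II challenge after compound preincubation | dosing = one concentration, 6.5 µM nominal | incubation = compound 30 min, challenge 1 h, detection 1 h | measured by = TR-FRET with Eu-cAMP and labeled anti-cAMP, 671 nm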
# m5-HT2A agonist: mouse Htr2a agonists via beta-arrestin recruitment, primary screen, cell-based, luminescence | 5-hydroxytryptamine receptor 2A (Mus musculus), P35363 | CHO-K1 mHTR2A beta-arrestin complementation; percent of 30 µM serotonin response | activation, % at 7.6 µM | 360,000 compounds, 0.66% hits;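 active means activation above a run cutoff, the mean activation of all tested compounds plus 3 SD, cut at about 14% in these data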;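 further: 0% = plate median of compound wells and 100% = 30 µM serotonin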
# MC4R ag barr: MC4R agonists recruiting beta-arrestin, primary screen, cell-based, luminescence, agonist arm of biased-ligand search; U2OS MC4R beta-arrestin complementation; percent of melanotan II response, DMSO zero; activation, % at 8.9 µM; 360,000 compounds, 0.98% hits;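 active means activation above a per-plate cutoff, the mean activation of sample wells on that plate plus 3 SD, cut at about 8% in these data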
# AHR act: AHR activators, primary screen, cell-based, luminescence, luciferase reporter, human | AHR-responsive luciferase reporter cells | activation, % at 5 µM | Aryl hydrocarbon receptor (Homo sapiens), P35869 | 320,000 compounds, 2.5% hits | AID 2796, 2010; in the data active means activation above about 47%;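 further: 0% = vehicle wells and 100% = reference agonist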
# FXN GAA850 act: FXN promoter activators, primary screen, cell-based, luciferase luminescence, HEK293 lucGAA850; HEK293 lucGAA850 FXN promoter luciferase reporter, 24 h; percent of 10 µM SAHA response; activation, % at 6 µM; 360,000 compounds, 0.56% hits;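 active means activation above the average of all compounds screened plus 3 SD, cutoff fixed separately per campaign, cut at about 7.5% in these data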;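 further: 0% = DMSO wells and 100% = 10 µM SAHA wells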
# U2OS cAMP counter: nonselective cAMP signaling inhibitors, parental cells, counter-screen for MC4R biased antagonist project, cell-based, TR-FRET, U2OS, forskolin, triplicate; shares compounds with MC4R antag cAMP; LANCE TR-FRET; inhibition, % at 6.5 µM; 1,600 compounds, 26% hits;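 active means mean inhibition over triplicates above the low-control well mean plus 3 SD, set per campaign, cut at about 13% in these data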;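 further: signal is single emission at 671 nm which falls as cellular cAMP rises; 0% = forskolin-stimulated wells and 100% = buffer without forskolin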
# MC4R antag conf: MC4R cAMP antagonists, retest, confirmation, cell-based, TR-FRET; shares compounds with MC4R antag cAMP; MC4R-expressing cells, MTII-stimulated cAMP; inhibition, % at 6.5 µM; 1,600 compounds, 27% hits; AID 602195, 2012; in the data active means inhibition above about 29%;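 further: 0% = agonist stimulated wells alone and 100% = agonist stimulated wells plus saturating reference antagonist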
# Active calls of the source: *; / = no result given.
SMILES,MC4R antag cAMP,m5-HT2A agonist,MC4R ag barr,AHR act,FXN GAA850 act,U2OS cAMP counter,MC4R antag conf
Cc1ccc2nc(SCC(=O)Nc3ccc4c(c3)OCCO4)[nH]c2c1,1,2,-1,22,0,/,/
CCOc1cc(NC(=S)NCC2CCCO2)c(OCC)cc1NC(=O)c1ccccc1C (stereo not given),30*,-1,0,-2,1,-8,-16
CC(C)N(c1ccccc1)c1ccc(NC(=O)COC(=O)CCN2C(=O)c3cccc([N+](=O)[O-])c3C2=O)cc1,36*,-8,7,0,1,13,21
COc1ccc(CCNC(=O)C2CC(=O)N(c3ccc(C)cc3)C2)cc1 (stereo not given),-1,2,0,2,1,/,/
COc1cccc(C(=O)Nc2ccc(S(=O)(=O)Nc3cc(C)nc(C)n3)cc2)c1,29*,-2,-1,0,0,-1,-1
COc1ccc(CNC(=O)CSc2nnc(NC(=O)C3CC3)s2)cc1,29*,4,-1,-1,0,0,-6
CCCCNc1c(-c2ccc(OC)c(SC(C)CC)c2)nc2ccc(C)cn12 (stereo not given),36*,2,1,1,-3,22*,48*
CCn1c(=N)n(CC(O)c2ccco2)c2ccccc21 (stereo not given),23,1,2,-1,-1,/,/
CSc1ccccc1C(=O)Nc1c(C)cccc1C,32*,9,2,5,-4,-2,-11
Cc1cccc(C(=O)Nc2nnc(S(=O)(=O)N3CCC(C)CC3)s2)c1,50*,5,-1,3,1,8,16
CCS(=O)(=O)c1ncc(Cl)c(C(=O)Nc2ccc(S(=O)(=O)N(C)c3ccccc3)cc2)n1,52*,-11,-5,0,-16,4,36*
CNC(=O)CSc1nc2c([nH]c3ccccc32)c(=O)n1CCOC,3,0,-1,31,1,/,/
COC1=CC(C)C2CC3OC(=O)CC4C(C)=C(OC)C(=O)C(C2(C)C1=O)C34C (stereo not given),14,4,1,/,1,/,/
Cc1ccccc1N1CCN(C2CCCN(C(=O)CN3CCCC3=O)C2)CC1 (stereo not given),31*,-2,0,-2,-1,-2,-4
O=C(NCCCN1CCOCC1)c1cccc(S(=O)(=O)N2CCc3ccccc32)c1,3,-4,-2,/,-1,/,/
Cc1ccc(/C(N)=N/OC(=O)c2ccc(C)cc2Cl)cc1,-7,-4,-1,23,-7,/,/
O=C(CC1CC2CCC1C2)N1CCN(S(=O)(=O)c2ccc(C(F)(F)F)cc2)CC1 (stereo not given),-4,-2,4,/,2,/,/
CC(CCc1ccccc1)NC(=O)C1CCN(S(=O)(=O)c2ccc(F)cc2)CC1 (stereo not given),4,-1,-2,1,-1,/,/
Cc1ccc(C)c(Cn2c(C)nc3c(sc(=S)n3-c3ccccc3)c2=O)c1,31*,10,-1,0,0,2,-5
Clc1cccc(Cl)c1Cn1nnc(N2CCCC2)n1,-5,2,1,14,7,/,/
CCOC(=O)CN1C(=O)S/C(=C/c2ccc3c(c2)n(C)c(=O)n3C)C1=O,-4,2,-3,0,3,/,/
COc1ccc(S(=O)(=O)N2CCCCCC2)cc1NC(=O)c1ccccc1,3,0,-1,3,0,/,/
O=c1c2ccccc2sc2ccccc12,-1,-3,-1,/,3,/,/
CCC(C)Nc1nc(Cl)nc(N(C#N)CN2C(=O)c3ccccc3S2(=O)=O)n1 (stereo not given),48*,-9,-1,0,2,23*,40*
